According to ChEMBL document CHEMBL4351008, “Discovery of novel pyrimidine-based benzothiazole derivatives as potent cyclin-dependent kinase 2 inhibitors with anticancer activity” (Eur J Med Chem, 2019):

How the values were obtained:
HCT-116 = assay: Antiproliferative activity against human HCT116 cells incubated for 48 hrs by MTT assay; type: functional, cell-based; details: HCT-116, 48 h
How it was run: (§1)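 Cells kept at 37 °C in humidified 5% CO2: MDA-MB-231, MCF-7, HeLa and HCT116 in RPMI-1640; PC-3 in DMEM/F12; both media had 10% FBS. Compounds came from 60 mM DMSO stocks diluted in medium. At 70–80% confluence, cells got fresh medium with compound for 48 h at 37 °C, with 0.1% DMSO as negative control. MTT (5 mg/mL stock) was added for 4 h, and formazan was dissolved in DMSO and read at 570 nm. % inhibition was taken relative to control, IC50 was fitted, and data are mean ± SD of three independent experiments in duplicate.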

MDA-MB-231 = assay: Antiproliferative activity against human MDA-MB-231 cells incubated for 48 hrs by MTT assay; type: functional, cell-based; details: MDA-MB-231, 48 h; how it was run: as §1
MCF7 = assay: Antiproliferative activity against human MCF7 cells incubated for 48 hrs by MTT assay; type: functional, cell-based; details: MCF7, 48 h; how it was run: as §1
HeLa = assay: Antiproliferative activity against human HeLa cells incubated for 48 hrs by MTT assay; type: functional, cell-based; how it was run: as §1
PC-3 = assay: Antiproliferative activity against human PC3 cells incubated for 48 hrs by MTT assay; type: functional, cell-based; details: PC-3, 48 h; how it was run: as §1
[1] = target: CDK2/Cyclin A2 (Homo sapiens) (UniProt P24941+P20248); assay: Inhibition of CDK2/cyclin A2 (unknown origin) using histone H1 and ATP as substrate at 1 uM incubated for 40 mins by kinase-glo luminescence assay relative to control; type: protein-complex assay
How it was run: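 Recombinant CDK2/cyclin A2 (0.2 µg/mL) was run with 0.1 mg/mL histone H1 and 10 µM ATP in 40 mM Tris pH 7.4, 10 mM MgCl2, 0.1 mg/mL BSA and 1 mM DTT, for 40 min at 30 °C. Compound was tested at 1 µM final, with 1% DMSO final. Remaining ATP was quantified by Kinase-Glo Plus luminescence, which is inversely related to kinase activity.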

CDK2/Cyclin A2 = CDK2/Cyclin A2 (Homo sapiens, UniProt P24941); assay: Inhibition of CDK2/cyclin A2 (unknown origin) using histone H1 and ATP as substrate incubated for 40 mins by kinase-glo luminescence assay; type: protein-complex assay

SMILES | IC50 (HCT-116) | IC50 (MDA-MB-231) | IC50 (MCF7) | IC50 (HeLa) | IC50 (PC-3) | inhibition [1] | IC50 (CDK2/Cyclin A2)
NS(=O)(=O)c1ccc(Nc2ncc(F)c(Nc3nc4ccc(Cl)cc4s3)n2)cc1 | 8.62 µM | 2.79 µM | 8.34 µM | 8.77 µM | 1.43 µM |  | 
NS(=O)(=O)c1ccc(Nc2nccc(Nc3nc4ccccc4s3)n2)cc1 | 5.17 µM | 5 µM | 15.3 µM | 2.06 µM | 3.1 µM | 84% | 
COc1ccc2nc(Nc3nc(Nc4ccc(S(N)(=O)=O)cc4)ncc3F)sc2c1 | 11.5 µM | 26.6 µM | > 50 µM | 13 µM | > 50 µM |  | 
Cc1ccc2nc(Nc3nc(Nc4ccc(S(C)(=O)=O)cc4)ncc3F)sc2c1 | 9.18 µM | 14.3 µM | > 50 µM | 17.2 µM | > 50 µM |  | 
CS(=O)(=O)c1ccc(Nc2nccc(Nc3nc4ccc(Cl)cc4s3)n2)cc1 | 1.35 µM | > 50 µM | > 50 µM | 1.4 µM | > 50 µM |  | 
NS(=O)(=O)c1ccc(Nc2ncc(F)c(Nc3nc4ccccc4s3)n2)cc1 | 3.26 µM | 22.6 µM | > 50 µM | 4.52 µM | > 50 µM | 93% | 0.0165 µM
CS(=O)(=O)c1ccc(Nc2nccc(Nc3nc4ccccc4s3)n2)cc1 | 8.37 µM | 5.91 µM | 10.6 µM | 11.3 µM | 1.71 µM | 80% | 
Cc1ccc2nc(Nc3nc(Nc4ccc(S(N)(=O)=O)cc4)ncc3F)sc2c1 | 1.46 µM | 6.39 µM | 24.5 µM | 1.89 µM | 4.96 µM | 92% | 0.0214 µM
COc1ccc2nc(Nc3nc(Nc4ccc(S(C)(=O)=O)cc4)ncc3F)sc2c1 | 2.63 µM | 4.74 µM | 5.85 µM | 25.4 µM | 1.27 µM |  | 
Cc1ccc2nc(Nc3ccnc(Nc4ccc(S(N)(=O)=O)cc4)n3)sc2c1 | 0.9 µM | 3.87 µM | 5.74 µM | 0.66 µM | 1.64 µM | 82% | 
CS(=O)(=O)c1ccc(Nc2nccc(Nc3nc4ccc(F)cc4s3)n2)cc1 | 0.86 µM | 2.08 µM | > 60 µM | 0.56 µM | 1.94 µM | 89% | 
CS(=O)(=O)c1ccc(Nc2ncc(F)c(Nc3nc4ccc(F)cc4s3)n2)cc1 | > 50 µM | 8.9 µM | > 50 µM | > 50 µM | > 50 µM |  | 
Cc1ccc2nc(Nc3nc(Nc4ccc(S(N)(=O)=O)cc4)ncc3C)sc2c1 | 3.87 µM | 9.08 µM | > 50 µM | 3.28 µM | 2.71 µM |  | 
Cc1cnc(Nc2ccc(S(N)(=O)=O)cc2)nc1Nc1nc2ccc(F)cc2s1 | 2.01 µM | 7.58 µM | > 50 µM | 3.46 µM | 6.98 µM |  | 
Cc1ncc(-c2ccnc(Nc3ccc(S(C)(=O)=O)cc3)n2)n1C(C)C [AZD-5438] | 0.47 µM | 7.2 µM | 10.7 µM | 0.73 µM | 0.36 µM |  | 
Cc1ccc2nc(Nc3ccnc(Nc4ccc(S(C)(=O)=O)cc4)n3)sc2c1 | 1.75 µM | 4.44 µM | > 50 µM | 2.3 µM | > 50 µM | 77% | 
COc1ccc2nc(Nc3ccnc(Nc4ccc(S(C)(=O)=O)cc4)n3)sc2c1 | 2.27 µM | 32.7 µM | > 50 µM | 4.13 µM | 2.7 µM |  | 
COc1ccc2nc(Nc3nc(Nc4ccc(S(N)(=O)=O)cc4)ncc3C)sc2c1 | 7.86 µM | > 50 µM | > 50 µM | 36.7 µM | > 50 µM |  | 
CS(=O)(=O)c1ccc(Nc2ncc(F)c(Nc3nc4ccc(Cl)cc4s3)n2)cc1 | 20.7 µM | 11.1 µM | > 50 µM | > 50 µM | > 50 µM |  | 
COc1ccc2nc(Nc3ccnc(Nc4ccc(S(N)(=O)=O)cc4)n3)sc2c1 | 1.48 µM | 6.24 µM | 11 µM | 1.73 µM | 3.03 µM |  | 
Cc1cnc(Nc2ccc(S(C)(=O)=O)cc2)nc1Nc1nc2ccc(F)cc2s1 | 24 µM | > 50 µM | 3.26 µM | > 50 µM | > 50 µM |  | 

The next lines start with the values.

IC50 (HCT-116) | IC50 (MDA-MB-231) | IC50 (MCF7) | IC50 (HeLa) | IC50 (PC-3) | inhibition [1] | IC50 (CDK2/Cyclin A2) | SMILES
> 50 µM | > 50 µM | > 50 µM | > 50 µM | > 50 µM |  |  | Cc1cnc(Nc2ccc(C(C)C)cc2)nc1Nc1nc2ccccc2s1
27.8 µM | > 50 µM | > 50 µM | 16.3 µM | > 50 µM |  |  | Cc1cnc(Nc2cccc(F)c2)nc1Nc1nc2ccccc2s1
2.52 µM | 9.42 µM | 8.43 µM | 3.73 µM | 5.4 µM | 90% |  | Cc1cnc(Nc2ccc(S(N)(=O)=O)cc2)nc1Nc1nc2ccc(Cl)cc2s1
2.5 µM | 5.9 µM | 4.32 µM | 4.18 µM | 13.4 µM | 81% |  | Cc1cnc(Nc2ccc(S(C)(=O)=O)cc2)nc1Nc1nc2ccc(Cl)cc2s1
6.33 µM | 22.5 µM | > 50 µM | 34.3 µM | > 50 µM |  |  | Cc1cnc(Nc2ccc([N+](=O)[O-])cc2)nc1Nc1nc2ccccc2s1
> 50 µM | > 50 µM | > 50 µM | > 50 µM | > 50 µM |  |  | Cc1cnc(Nc2ccc(F)cc2)nc1Nc1nc2ccccc2s1
> 50 µM | > 50 µM | > 50 µM | > 50 µM | > 50 µM |  |  | COc1ccc(Nc2ncc(C)c(Nc3nc4ccccc4s3)n2)cc1
0.76 µM | 14.8 µM | 6.55 µM | 0.46 µM | > 50 µM | 90% | 0.0378 µM | Cc1cnc(Nc2ccc(S(C)(=O)=O)cc2)nc1Nc1nc2ccccc2s1
3.27 µM | 4.98 µM | 6.88 µM | 3.17 µM | 2.83 µM | 95% | 0.0127 µM | CS(=O)(=O)c1ccc(Nc2ncc(F)c(Nc3nc4ccccc4s3)n2)cc1
18.7 µM | 37.2 µM | > 50 µM | 4.34 µM | > 50 µM |  |  | Cc1cnc(Nc2ccc(N3CCCCC3)cc2)nc1Nc1nc2ccccc2s1
> 50 µM | > 50 µM | > 50 µM | > 50 µM | > 50 µM |  |  | Cc1cnc(Nc2ccc(Cl)cc2)nc1Nc1nc2ccccc2s1
1.66 µM | 16.8 µM | > 50 µM | 2.8 µM | > 50 µM | 91% | 0.0217 µM | Cc1cnc(Nc2ccc(S(N)(=O)=O)cc2)nc1Nc1nc2ccccc2s1
> 50 µM | > 50 µM | > 50 µM | > 50 µM | > 50 µM |  |  | COc1cccc(Nc2ncc(C)c(Nc3nc4ccccc4s3)n2)c1
